The term pIC50 denotes the IC50 on a negative log10 scale, so that one unit is a factor of ten. A higher pIC50 goes with a low IC50.

pIC50: −log10 of the molar value. “And” between values parts separate entries of the source, which are not always exact repeats. Equal values may be shown once. The source made the active and inactive calls. No cut-off for these calls is given here.

The values below come from ChEMBL document CHEMBL1122623, “Activities of morphinone and N-(cyclopropylmethyl)normorphinone at opioid receptors” (J Med Chem, 1984).

Assay type in all cases: functional
For assay [1], the species on record is Mus musculus. The assay can be described thus: Antagonist activity in mouse vas deferens preparation.
For assay [2], the system named is Mus musculus. The assay can be described thus: Analgesic activity, 30 min after subcutaneous administration of the compound, in mice.
Assay [3] is filed under the species Cavia porcellus. The assay can be described thus: Agonist activity in guinea pig ileum preparation. In outline:
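Electrically stimulated guinea pig ileum. Agonist IC50 is derived from concentration-response curves, with the number of experiments noted for each. In a separate run, tissue is depleted of functional μ receptors by preincubation with β-FNA before the agonist curve is repeated.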

Assay [4] is described as follows: Irreversible antagonist activity is measured from the ratio of agonist activity (IC50) to that of the control (morphine). Summed up:
(§1)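 Electrically stimulated guinea pig ileum or mouse vas deferens. Tissue is incubated 30 min with 200 nM compound, then washed 20 times. […] Number of experiments is noted.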

Assay [5] concerns Mus musculus. The assay can be described thus: Analgesic activity by tail-flick procedure, after intracerebroventricular administration in mice. Compound is inactive at 10 nmol/mouse.
A short description of assay [6]: Irreversible antagonist activity is measured from the ratio of agonist activity (IC50) to that of the control (ethylketazocine). Summed up:
as §1

In assay [7] the test system is Mus musculus. The assay can be described thus: Mice were intracerebroventricularly injected with 10 nmol and challenged with a 10 mg/kg subcutaneous dose of morphine sulfate; percentage of animals exhibiting analgesia was reported, after 24 hr.
In assay [8] the test system is Mus musculus. The assay can be described thus: Mice were intracerebroventricularly injected with 10 nmol and challenged with a 10 mg/kg subcutaneous dose of morphine sulfate; percentage of animals exhibiting analgesia was reported, after 2 hr.
The test system of assay [9] is Mus musculus. Put plainly: analgesic activity by tail-flick procedure, after intracerebroventricular administration in mice; Compound is inactive at 10 nmol/mouse.
The test system of assay [10] is Mus musculus. Put plainly: Mice were intracerebroventricularly injected with 10 nmol and challenged with a 10 mg/kg subcutaneous dose of morphine sulfate; percentage of animals exhibiting analgesia was reported, after 0.5 hr.

With `CC(C)C[C@@H](NC(=O)[C@H](Cc1ccccc1)NC(=O)CNC(=O)[C@@H](C)NC(=O)[C@@H](N)Cc1ccc(O)cc1)C(=O)O` [DADLE], in assay [1], the pIC50 was 9.66.
For the compound `CN1CC[C@]23c4c5ccc(O)c4O[C@H]2[C@@H](O)C=C[C@H]3[C@H]1C5` [MORPHINE], the ED50 in [2] is 2.8 nM mouse-1.
As for `CCOc1ccc2c(c1)C1(C)CCN(CC3CC3)C(C2=O)C1C` (configuration not stated) [ETHYLKETAZOCINE], in [3], the negative logarithm of the IC50 (pIC50) is 8.80.
On to `CN1CCC23c4c5ccc(O)c4O[C@H]2C(=O)C=CC3C1C5` (some centres not stated), for which the Ratio in assay [4] was 0.67 and 0.68; in [6], 0.92. Further, the ED50 in assay [5] was 11.1 nM mouse-1. For the same compound, the results for the pIC50 in [1] and in assay [3] were 7.33 and 6.97, respectively. For the same compound, the values for the Dose in [7] and in [8] were 67% and 80%, respectively.
Turning to `O=C1C=CC2C3Cc4ccc(O)c5c4C2(CCN3CC2CC2)[C@H]1O5` (some centres not stated), the pIC50 in [1] and in assay [3] was 6.52 in each case. For the same compound, the ED50 entry in [9] was “inactive”. For the same compound, the Dose is 10% in [10], 67% in assay [7] and 60% in assay [8]. Besides, the Ratio in assay [6] amounted to 0.82.
